Experiments:
[1] = molecular target: Apoptosis regulator Bcl-2 (Homo sapiens, UniProt P10415); experiment: Displacement of FAM-Bid peptide from human recombinant Bcl2 after 30 mins by competitive fluorescence polarization assay
Method in brief: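 Bcl-2 (40 nM) preincubated with 10 nM FAM-Bid peptide (Kd 8 nM) in 100 mM potassium phosphate pH 7.5, bovine gamma globulin, 0.02% sodium azide. Serial compound dilutions added in 0.01% Triton X-100; polarization read after 30 min. Controls were protein plus peptide, and peptide alone. Ki derived from an equation developed for FP assays.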

[2] = molecular target: Induced myeloid leukemia cell differentiation protein Mcl-1 (Homo sapiens, UniProt Q07820); experiment: Displacement of FAM-Bid peptide from human Mcl-1 after 30 mins by competitive fluorescence polarization assay
Induced myeloid leukemia cell differentiation protein Mcl-1, sequence (Q07820 whole entry): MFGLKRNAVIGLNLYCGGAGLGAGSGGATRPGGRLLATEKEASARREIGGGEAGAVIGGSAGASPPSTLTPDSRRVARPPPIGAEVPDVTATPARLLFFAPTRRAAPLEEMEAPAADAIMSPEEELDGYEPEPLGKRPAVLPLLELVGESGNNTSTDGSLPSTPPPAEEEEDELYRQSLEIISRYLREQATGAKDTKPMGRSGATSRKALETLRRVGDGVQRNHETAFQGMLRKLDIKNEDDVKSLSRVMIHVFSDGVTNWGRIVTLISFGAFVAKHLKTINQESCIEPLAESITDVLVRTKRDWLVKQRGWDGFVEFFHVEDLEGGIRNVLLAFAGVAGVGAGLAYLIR
Method in brief: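 Serial compound dilutions added with 0.01% Triton X-100; polarization read after 30 min. Controls were protein plus peptide, and peptide alone. Ki calculated with an FP-specific competitive binding equation.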

HL-60 = experiment: Cytotoxicity in human HL60 cells overexpressing Bcl-2 after 48 hrs by MTT assay; format: functional, cell-based; details: HL-60, 48 h
K562 = experiment: Cytotoxicity in human K562 cells overexpressing Mcl-1 after 48 hrs by MTT assay; format: functional, cell-based; details: K562, 48 h
MCF7 = experiment: Cytotoxicity in human MCF7 cells overexpressing Mcl-1after 48 hrs by MTT assay; format: functional, cell-based; details: MCF7, 48 h

Apoptosis regulator Bcl-2, sequence (P10415 whole entry): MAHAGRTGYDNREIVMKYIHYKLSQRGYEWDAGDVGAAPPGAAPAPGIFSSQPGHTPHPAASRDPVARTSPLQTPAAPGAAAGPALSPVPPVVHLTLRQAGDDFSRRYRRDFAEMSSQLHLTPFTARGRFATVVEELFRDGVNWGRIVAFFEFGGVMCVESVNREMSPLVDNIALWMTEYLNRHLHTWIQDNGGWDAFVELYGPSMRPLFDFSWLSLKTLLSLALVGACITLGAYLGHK

| Ki [1] [µM] | Ki [2] [µM] | Structure (SMILES) | IC50 (HL-60) [µM] | IC50 (K562) [µM] | IC50 (MCF7) [µM] |
| --- | --- | --- | --- | --- | --- |
| 0.445 | 0.174 | Cc1ccc(Oc2ccc3c4c(cccc24)C2=NC(=O)C(C#N)=C23)cc1 |  |  |  |
| 16.6 | 0.375 | COc1cccc(Oc2ccc3c4c(cccc24)C2=NC(=O)C(C#N)=C23)c1 | > 50 | 8.3 | 6.4 |
| 0.886 | 0.149 | COc1ccccc1Oc1ccc2c3c(cccc13)C1=NC(=O)C(C#N)=C12 |  |  |  |
| 0.304 | 0.122 | COc1ccc(Oc2ccc3c4c(cccc24)C2=NC(=O)C(C#N)=C23)cc1 | 1.9 | 4.7 | 5.1 |
| 1.43 | 0.213 | Cc1ccccc1Oc1ccc2c3c(cccc13)C1=NC(=O)C(C#N)=C12 |  |  |  |
| 0.308 |  | N#CC1=C2C(=NC1=O)c1cccc3c(Oc4ccc(-c5ccccc5)cc4)ccc2c13 |  |  |  |
| 6.03 | 0.445 | Cc1cccc(Oc2ccc3c4c(cccc24)C2=NC(=O)C(C#N)=C23)c1 |  |  |  |
| 0.232 |  | CC(C)c1ccc(Oc2ccc3c4c(cccc24)C2=NC(=O)C(C#N)=C23)cc1 |  |  |  |
|  |  | CCC(C)c1ccc(Oc2ccc3c4c(cccc24)C2=NC(=O)C(C#N)=C23)cc1 (stereo not drawn) | 0.04 | 0.05 | 0.02 |

From ChEMBL document CHEMBL1821721, “Probing the difference between BH3 groove of Mcl-1 and Bcl-2 protein: Implications for dual inhibitors design” (Eur J Med Chem, 2011)
